In ChEMBL document CHEMBL4627300, “Discovery of 1,8-naphthyridin-2-one derivative as a potent and selective sphingomyelin synthase 2 inhibitor” (Bioorg Med Chem, 2020):
In brackets after ≈: the same amount, converted by molar mass. Activity calls are given as the source filed them. The rule behind the calls is not given here.

Tests used:
[1] = target: T1, Phosphatidylcholine:ceramide cholinephosphotransferase 2 (Homo sapiens, UniProt Q8NHU3); experiment: Inhibition of human recombinant C-terminal FLAG-tagged SMS2 expressed in Freestyle293 cell membrane using C14-phosphatidylcholineD72 and C17-ceramide pre-incubated for 60 mins followed by incubation with substrate for 30 mins measured by RapidFire/MS assay
T1 sequence (Q8NHU3 whole entry): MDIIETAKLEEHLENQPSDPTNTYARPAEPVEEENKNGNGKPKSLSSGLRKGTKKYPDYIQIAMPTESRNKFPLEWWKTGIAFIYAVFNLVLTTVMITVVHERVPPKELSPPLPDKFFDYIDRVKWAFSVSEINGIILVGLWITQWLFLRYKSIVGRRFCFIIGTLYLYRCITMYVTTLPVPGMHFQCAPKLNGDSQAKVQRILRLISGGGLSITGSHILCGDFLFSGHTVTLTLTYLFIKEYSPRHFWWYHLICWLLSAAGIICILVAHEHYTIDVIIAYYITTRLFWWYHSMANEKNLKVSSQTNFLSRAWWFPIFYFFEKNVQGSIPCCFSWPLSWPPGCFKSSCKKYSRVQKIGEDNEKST
Method in brief: (§1)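 C-terminal FLAG-tagged full-length SMS (human SMS1, mouse SMS2, human SMS2) transiently expressed in FreeStyle293 cells for 2 days; total membranes isolated by ultracentrifugation. Enzyme (30 µg/mL) preincubated 60 min with compound, then reacted 30 min at room temperature. Buffer: KCl, 0.1% BSA, 0.03% NP-40 substitute, 1 mM DTT, 10% DMSO. Substrates: 50 µM C14-PC-D72 and 1 µM C17-ceramide. Stopped with 2-propanol/formic acid containing C17-SM internal standard. Product C17-SM-d13 measured by RapidFire SPE and positive SRM MS. % inhibition calculated from peak area ratios against vehicle and no-reaction controls.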

[2] = target: T2, Phosphatidylcholine:ceramide cholinephosphotransferase 2 (Mus musculus, UniProt Q9D4B1); experiment: Inhibition of mouse recombinant C-terminal FLAG-tagged SMS2 expressed in mammalian expression system using C14-phosphatidylcholineD72 and C17-ceramide pre-incubated for 60 mins followed by incubation with substrate for 30 mins measured by RapidFire/MS assay; method in brief: as §1
T2 sequence (Q9D4B1 whole entry): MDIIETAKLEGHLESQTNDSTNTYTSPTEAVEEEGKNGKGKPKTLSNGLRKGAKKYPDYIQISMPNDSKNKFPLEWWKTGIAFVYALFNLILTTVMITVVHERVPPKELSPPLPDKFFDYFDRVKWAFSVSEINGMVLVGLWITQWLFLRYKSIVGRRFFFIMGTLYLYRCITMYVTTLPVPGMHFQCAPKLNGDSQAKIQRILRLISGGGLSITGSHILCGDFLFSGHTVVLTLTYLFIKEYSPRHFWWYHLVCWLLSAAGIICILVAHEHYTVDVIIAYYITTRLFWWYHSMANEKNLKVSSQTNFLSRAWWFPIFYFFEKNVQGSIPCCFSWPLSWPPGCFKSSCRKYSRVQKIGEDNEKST

[3] = target: T3, Phosphatidylcholine:ceramide cholinephosphotransferase 1 (Homo sapiens, UniProt Q86VZ5); experiment: Inhibition of human recombinant C-terminal FLAG-tagged SMS1 expressed in mammalian expression system using C14-phosphatidylcholineD72 and C17-ceramide pre-incubated for 60 mins followed by incubation with substrate for 30 mins measured by RapidFire/MS assay; method in brief: as §1
T3 sequence (Q86VZ5 whole entry): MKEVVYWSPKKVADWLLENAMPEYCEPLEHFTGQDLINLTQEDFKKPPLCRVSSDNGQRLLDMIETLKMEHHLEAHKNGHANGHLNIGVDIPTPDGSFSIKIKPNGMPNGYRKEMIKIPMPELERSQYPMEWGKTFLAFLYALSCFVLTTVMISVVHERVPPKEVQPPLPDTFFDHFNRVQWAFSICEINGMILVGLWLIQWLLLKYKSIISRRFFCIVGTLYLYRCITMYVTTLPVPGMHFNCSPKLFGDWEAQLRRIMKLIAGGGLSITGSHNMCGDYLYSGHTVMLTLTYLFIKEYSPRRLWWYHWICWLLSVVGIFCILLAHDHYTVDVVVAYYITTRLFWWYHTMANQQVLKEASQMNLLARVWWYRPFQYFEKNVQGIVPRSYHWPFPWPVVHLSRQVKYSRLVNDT

[4] = Permeability of compound in buffer solution at pH 7.4 by PAMPA method; assay type: ADME; conditions: read-out: permeability
Method in brief: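 Membrane permeability measured at pH 7.4.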

[5] = Aqueous solubility of DMSO dissolved compound in buffer solution at pH 6.8 by LC-MS/MS analysis; assay type: physicochemical
Method in brief: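 Compound in DMSO added to aqueous buffer at pH 6.8 and incubated. Precipitate removed by filter-plate filtration; dissolved compound in filtrate quantified by LC/MS/MS.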

[6] = Inhibition of SMS (unknown origin); set-up: species or system Homo sapiens
[7] = Cmax in KK-AY/Ta mouse at 100 mg/kg, po; assay type: ADME, organism-based; set-up: dose 100 mg/kg, route oral; conditions: in vivo
Method in brief: (§2)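 Single 100 mg/kg dose given orally or subcutaneously to KK-Ay/Ta mice. Plasma drug concentration followed to 24 h. […] MRT is the mean residence time.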

[8] = Drug concentration in KK-AY/Ta mouse at 100 mg/kg, sc measured upto 24 hrs; assay type: ADME, organism-based; conditions: in vivo, read-out: Drug uptake; method in brief: as §2
[9] = Cmax in KK-AY/Ta mouse at 100 mg/kg, sc; assay type: ADME, organism-based; set-up: dose 100 mg/kg, route subcutaneous; conditions: in vivo; method in brief: as §2
[10] = Drug concentration in KK-AY/Ta mouse at 100 mg/kg, po measured upto 24 hrs; assay type: ADME, organism-based; conditions: in vivo, read-out: Drug uptake; method in brief: as §2
[11] = Tmax in KK-AY/Ta mouse at 100 mg/kg, po; assay type: ADME, organism-based; conditions: in vivo; method in brief: as §2
[12] = Tmax in KK-AY/Ta mouse at 100 mg/kg, sc; assay type: ADME, organism-based; conditions: in vivo; method in brief: as §2
[13] = AUC (0 to 24 hrs) in KK-AY/Ta mouse at 100 mg/kg, po; assay type: ADME, organism-based; set-up: dose 100 mg/kg, time < 24 hr, route oral; conditions: in vivo; method in brief: as §2
[14] = AUC (0 to 24 hrs) in KK-AY/Ta mouse at 100 mg/kg, sc; assay type: ADME, organism-based; set-up: time < 24 hr, dose 100 mg/kg, route subcutaneous; conditions: in vivo; method in brief: as §2
[15] = MRT in KK-AY/Ta mouse at 100 mg/kg, po; assay type: ADME, organism-based; conditions: in vivo; method in brief: as §2
[16] = MRT in KK-AY/Ta mouse at 100 mg/kg, sc; assay type: ADME, organism-based; conditions: in vivo; method in brief: as §2
Mus musculus [17] = experiment: In vivo inhibition of SMS2 in KK-AY/Ta mouse assessed as decrease in hepatic SM (22:00) levels at 100 mg/kg, sc qd for 7 days measured after last dosing by LC/MS analysis; assay type: functional, organism-based
Method in brief: (§3)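 Male KK-Ay/Ta mice, 10 weeks old, dosed orally or subcutaneously once or twice daily for 7 days; vehicle-treated controls. Livers removed under anesthesia the morning after the last dose. Tissue homogenized in isopropanol (100 mg/mL) by ball-mill and centrifuged; supernatant SM (22:0) measured by reverse-phase LC/MS.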

Mus musculus [18] = experiment: In vivo inhibition of SMS2 in KK-AY/Ta mouse assessed as decrease in hepatic SM (22:00) levels at 200 mg/kg, sc bid for 7 days measured after last dosing by LC/MS analysis; assay type: functional, organism-based; method in brief: as §3
Mus musculus [19] = experiment: In vivo inhibition of SMS2 in KK-AY/Ta mouse assessed as decrease in hepatic SM (22:00) levels at 100 mg/kg, po qd for 7 days measured after last dosing by LC/MS analysis; assay type: functional, organism-based; method in brief: as §3
Mus musculus [20] = experiment: In vivo inhibition of SMS2 in KK-AY/Ta mouse assessed as decrease in hepatic SM (22:00) levels at 200 mg/kg, po bid for 7 days measured after last dosing by LC/MS analysis; assay type: functional, organism-based; method in brief: as §3

Compound	IC50 [1] [nM]	IC50 [2] [nM]	IC50 [3] [µM]	Papp [4] [×10⁻⁶ cm/s]	solubility kinetic [5] [µg/mL]	other results
CN(Cc1cc(C(F)(F)F)cc(C(F)(F)F)c1)C(=O)c1c(OCCOCc2ccccc2)c2ccccc2n(C)c1=O	380	590	22			
CC(C)CCOc1c(C(=O)N(C)Cc2cc(C(F)(F)F)cc(C(F)(F)F)c2)c(=O)n(C)c2ccccc12	350	260	> 100			
CN(Cc1cc(C(F)(F)F)cc(C(F)(F)F)c1)C(=O)c1c(OCCCc2ccccc2)c2ccccc2n(C)c1=O	210	120	14			
COc1cc(CN(C)C(=O)c2c(OCCCC3CCN(C(=O)OC(C)(C)C)CC3)c3cccnc3n(C)c2=O)cc(OC)c1	130	32	10	24.1	7.3 (≈ 12 µM)	
S=C(S)OC1C[C@H]2C[C@@H]1[C@H]1CCC[C@@H]21 (some centres undefined)						IC50 [6]: > 100 µM
CCOc1cc(CN(C)C(=O)c2c(OCCCC3CCN(C(=O)OC(C)(C)C)CC3)c3ccccc3n(C)c2=O)cc(OCC)c1	380	51	15	27.5	< 0.08	
CN(Cc1cc(C(F)(F)F)cc(C(F)(F)F)c1)C(=O)c1c(OCCCC(F)(F)F)c2ccccc2n(C)c1=O	120	240	25			
CN(Cc1cc(C(F)(F)F)cc(C(F)(F)F)c1)C(=O)c1c(N2CCCC2)c2ccccc2n(C)c1=O		1100	> 100			
CN(Cc1cc(C(F)(F)F)cc(C(F)(F)F)c1)C(=O)c1c(OCCCC2CCN(C(=O)OC3(C)CC3)CC2)c2cccnc2n(C)c1=O	47	3	0.85	72.1	< 0.3	
CN(Cc1cc(C(F)(F)F)cc(C(F)(F)F)c1)C(=O)c1c(OCCCC2CCN(C(=O)OC(C)(C)C)CC2)c2ccccc2n(C)c1=O	30	7.7	3.4	1.1	< 0.16	
CN(Cc1cc(C(F)(F)F)cc(C(F)(F)F)c1)C(=O)c1c(N2CCCCC2)c2ccccc2n(C)c1=O	11000		> 100			
COc1cc(CN(C)C(=O)c2c(OCCCC3CCN(C(=O)OC(C)(C)C)CC3)c3cnccc3n(C)c2=O)cc(OC)c1	1600	340	> 100	26	33 (≈ 54.2 µM)	
CN(Cc1cc(C(F)(F)F)cc(C(F)(F)F)c1)C(=O)c1c(N2CCC(OCc3ccccc3)C2)c2ccccc2n(C)c1=O (centres undefined)	610	660	15			
COc1cc(CN(C)C(=O)c2c(OCCCC3CCN(C(=O)OC4(C)CC4)CC3)c3cccnc3n(C)c2=O)cc(C(F)(F)F)c1	45	2.2	2.4	42.4	0.79 (≈ 1.23 µM)	Cmax [7]: 6500 ng/mL; concentration at 24 h [8]: 230 ng/mL; Cmax [9]: 700 ng/mL; concentration at 24 h [10]: 7 ng/mL; Tmax [11]: 49.8 min; Tmax [12]: 8 h; AUC(0-t) at 24 h [13]: 18000 ng·h/mL; AUC(0-t) at 24 h [14]: 12000 ng·h/mL; MRT [15]: 3 h; MRT [16]: 9.4 h; inhibition (Mus musculus [17]): Active; inhibition (Mus musculus [18]): Active; inhibition (Mus musculus [19]): inactive; inhibition (Mus musculus [20]): inactive
COc1cc(CN(C)C(=O)c2c(OCCCC3CCN(C(=O)OC(C)(C)C)CC3)c3ccccc3n(C)c2=O)cc(OC)c1	91	19	19	29.5	1.8 (≈ 2.96 µM)	
CCCOc1c(C(=O)N(C)Cc2cc(C(F)(F)F)cc(C(F)(F)F)c2)c(=O)n(C)c2ccccc12	2100		> 100			
CN(Cc1cc(C(F)(F)F)cc(C(F)(F)F)c1)C(=O)c1c(OCCCC2CCCCC2)c2ccccc2n(C)c1=O	480	190	14			
COc1cc(CN(C)C(=O)c2c(OCCCC3CCN(C(=O)OC4(C)CC4)CC3)c3cccnc3n(C)c2=O)cc(OC)c1	300	14	18	20	16 (≈ 26.4 µM)	
